Columns and labels:
Format in all cases: functional
Amaranthus retroflexus [1] = assay: Herbicidal activity against Amaranthus retroflexus assessed as inhibition of herb growth at 1.5 kg/ha during postemergence treatment protocol; details: post-emergence, read-out: GI
Digitaria sanguinalis [2] = assay: Herbicidal activity against hairy Digitaria sanguinalis (hairy crabgrass) assessed as inhibition of herb growth at 1.5 kg/ha during postemergence treatment protocol; details: post-emergence, read-out: GI
Brassica napus [3] = assay: Herbicidal activity against Brassica napus (oilseed rape) assessed as inhibition of herb growth at 1.5 kg/ha during postemergence treatment protocol; details: post-emergence, read-out: GI
Digitaria sanguinalis [4] = assay: Herbicidal activity against hairy Digitaria sanguinalis (hairy crabgrass) assessed as inhibition of herb growth at 1.5 kg/ha during preemergence treatment protocol; details: pre-emergence, read-out: GI
Medicago sativa [5] = assay: Herbicidal activity against Medicago sativa (alfalfa) assessed as inhibition of herb growth at 1.5 kg/ha during preemergence treatment protocol; details: pre-emergence, read-out: GI
Brassica napus [6] = assay: Herbicidal activity against Brassica napus (oilseed rape) assessed as inhibition of herb growth at 1.5 kg/ha during preemergence treatment protocol; details: pre-emergence, read-out: GI
Spinacia oleracea = assay: Inhibition of photosynthetic electron transport in Spinacia oleracea (spinach)isolated chloroplasts assessed as inhibition of Hill reaction
How it was run: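 Chloroplasts from fresh spinach leaves, homogenised in ice-cold pH 7.8 buffer (0.4 M sucrose, 10 mM NaCl, 50 mM Tris-HCl), spun 3 min 120g then 5 min 1000g at 4 °C. Reaction buffer 350 mM NaCl, 10 mM Tris-HCl pH 7.8 with DCPIP; 2 min light (360 µmol m^-2 s^-1), DCPIP reduction at 620 nm. Compounds 0.01 mg/L–0.3 mg/mL in […]/water, ≥triplicate; IC50 by log-linear regression.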

Medicago sativa [7] = assay: Herbicidal activity against Medicago sativa (alfalfa) assessed as inhibition of herb growth at 1.5 kg/ha during postemergence treatment protocol; details: post-emergence, read-out: GI
Amaranthus retroflexus [8] = assay: Herbicidal activity against Amaranthus retroflexus assessed as inhibition of herb growth at 1.5 kg/ha during preemergence treatment protocol; details: pre-emergence, read-out: GI
[9] = Spinacia oleracea, read-out: pIC50 (converted)

SMILES	inhibition of growth at 1500 g/ha (Amaranthus retroflexus [1])	inhibition of growth at 1500 g/ha (Digitaria sanguinalis [2])	inhibition of growth at 1500 g/ha (Brassica napus [3])	inhibition of growth at 1500 g/ha (Digitaria sanguinalis [4])	inhibition of growth at 1500 g/ha (Medicago sativa [5])	inhibition of growth at 1500 g/ha (Brassica napus [6])	IC50 (Spinacia oleracea)	IC50 (Spinacia oleracea; [9])	inhibition of growth at 1500 g/ha (Medicago sativa [7])	inhibition of growth at 1500 g/ha (Amaranthus retroflexus [8])
CCOCCOC(=O)/C(C#N)=C(\NCc1ccc(Br)nc1)SC	100%	60%	100%	0%	12%	23.9%	0.084 ppm	0.0832 µM	59.9%	91.9%
CCOCCOC(=O)/C(C#N)=C(/CC)NCc1ccc(Br)nc1	100%	95.2%	100%	18.8%	28.8%	71.9%	0.335 ppm	0.339 µM	77.8%	21.6%
CCOCCOC(=O)/C(C#N)=C(\NCc1ccc(Br)nc1)C(C)C	97.8%	42.4%	100%	16.8%	0%	68.7%	0.099 ppm	0.1 µM	32.1%	48.6%
CCOCCOC(=O)/C(C#N)=C(\NCc1ccc(N(C)C)nc1)SC	80.9%	45.6%	100%	28.7%	0%	37.4%	0.292 ppm	0.295 µM	51.6%	13.5%
CCOCCOC(=O)/C(C#N)=C(\NCc1ccc(N(C)C)nc1)C(C)C	100%	88%	100%	52.5%	27.9%	29.3%	0.086 ppm	0.0851 µM	58.3%	75.7%
CCOCCOC(=O)/C(C#N)=C(\NCc1ccc(OCC(F)(F)F)nc1)SC	100%	100%	100%	0%	0%	10%	0.048 ppm	0.0479 µM	54.2%	0%
CCOCCOC(=O)/C(C#N)=C(\NCc1cnc(Cl)s1)C(C)C	100%	45.6%	100%	28.7%	15.7%	70.3%	0.161 ppm	0.162 µM	37.1%	67.6%
CCOCCOC(=O)/C(C#N)=C(\NCc1cnc(Br)s1)SC	88%	36%	100%	8.9%	8.2%	28.7%	0.102 ppm	0.102 µM	26.8%	29.7%
CCOCCOC(=O)/C(C#N)=C(\NCc1ccc(Cl)cc1)C(C)C	100%	46.4%	100%	12.9%	0%	4.4%	0.043 ppm	0.0427 µM	68.9%	40.5%
CCOCCOC(=O)/C(C#N)=C(\NCc1ccc(Cl)cc1)SC	100%	31.2%	100%	24.8%	0%	24.9%	0.026 ppm	0.0257 µM	12.9%	59.4%
CCOCCOC(=O)/C(C#N)=C(\NCc1ccc(Cl)nc1)SC	100%	89.9%	100%	18.6%	1.5%	68.9%	0.167 ppm	0.166 µM	41.3%	13.7%

Source: ChEMBL document CHEMBL3045046, “Synthesis, herbicidal activities, and 3D-QSAR of 2-cyanoacrylates containing aromatic methylamine moieties” (J Agric Food Chem, 2008)
